Laboratory results: publication PMC3028369 (Diabetes, 2011)
In brackets after ≈: the same amount, converted by molar mass. Values belong to the compound of their own block, whether it stands above or below them.

Assays:
[1] = Oral bioavailability in rats; type: in vivo, rat
Aqueous solubility = type: physicochemical
KKA^Y mice = assay: Hyperinsulinemic-euglycemic clamp in diabetic KKA^Y mice; type: in vivo, mouse; conditions: 20 mg/kg oral gavage four times at 12-h intervals
Summary of the method: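 Insulin-resistant KKAY mice received test compound at 20 mg/kg by oral gavage four times at 12-h intervals. A jugular catheter was placed under anaesthesia 4–5 days earlier. Plasma [3H]glucose was sampled before, during and at the end. HGP was taken basally and under clamp. N = 7; two-tailed Student t test.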

C57BL/6 mice = assay: High-fat diet-induced elevated fasting blood glucose; type: in vivo, mouse; conditions: 10 mg/kg/day in high-fat diet for 10 weeks, 4-h fast
Summary of the method: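 C57BL/6 mice ate a high-fat diet (55% of calories from fat) for 10 weeks, with or without test compound at 10 mg/kg/day. Blood glucose was measured after a 4-h fast, N = 5.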

mouse aortic ECs [2] = assay: IL-6 and KC production in mouse aortic ECs; type: cell-based; conditions: for effect on IL-6 production in ECs (ELISA): 16 h, 10 nmol/L CPA, 100 nmol/L CGS21680, 10 nmol/L Cl-IBMECA
Summary of the method: (§1)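 Mouse aortic endothelial cells were exposed to the nonselective agonist NECA over a time course. IL-6 and KC were read out as mRNA by quantitative RT-PCR and as secreted protein.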

[3] = system: C57BL/6J and adenosine receptor knockout mice; assay: NECA gavage before glucose tolerance test, fasting glucose and plasma IL-6; type: in vivo, mouse
Summary of the method: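 Male 8-week C57BL/6J mice and congenic adenosine receptor knockouts (N = 5) received an oral bolus of vehicle or NECA (0.3 mg/kg) 35 min before an ip GTT (1.25 g/kg). Blood glucose was read by glucometer and AUC calculated. Fasting glucose was taken 35 min after gavage. Plasma IL-6 was measured 4 h after dosing.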

mouse aortic ECs [4] = assay: Cyclic AMP accumulation in mouse aortic ECs; type: cell-based; conditions: ECs from C57BL/6 mice
mouse aortic ECs [5] = assay: IL-6 mRNA induction in mouse aortic ECs; type: cell-based
Summary of the method: as §1

- oral bioavailability [1]: 73%
- aqueous solubility (Aqueous solubility): 30 µg/mL (≈ 65.3 µM)
SMILES: CCCn1c(=O)n(C2CC2)c(=O)c2[nH]c(-c3ccc(N(CC)C(=O)c4cccnc4)nc3)nc21 [ATL-801]
- basal HGP rate (KKA^Y mice): markedly reduced
- clamp HGP rate (insulin-stimulated state) (KKA^Y mice): markedly reduced
- increase in hepatic insulin action (insulin-mediated percent suppression of basal HGP) (KKA^Y mice): 30%
- diet-induced elevated fasting blood glucose (C57BL/6 mice): significantly reduced

SMILES: CCNC(=O)[C@H]1O[C@@H](n2cnc3c(N)nc(NCCc4ccc(CCC(=O)O)cc4)nc32)[C@H](O)[C@@H]1O [CGS21680]
- effect on IL-6 production in ECs (ELISA) (mouse aortic ECs [2]): without effect

SMILES: OC[C@H]1O[C@@H](n2cnc3c(NC4CCCC4)ncnc32)[C@H](O)[C@@H]1O [CPA]
- effect on IL-6 production in ECs (ELISA) (mouse aortic ECs [2]): without effect

SMILES: CCNC(=O)[C@H]1O[C@@H](n2cnc3c(N)ncnc32)[C@H](O)[C@@H]1O [NECA, 5′-N-ethylcarboxamidoadensoine]
- plasma IL-6 ([3]; C57BL/6J mice, 4 h after administration): increase in plasma IL-6
- fasting glucose levels ([3]; C57BL/6 mice, 35 min after gavage): significantly increased
- glucose disposal during GTT ([3]; wild-type fasted mice, oral gavage 0.3 mg/kg 35 min before GTT): substantial delay in glucose disposal
- IL-6 production (protein) in ECs (mouse aortic ECs [2]; 1 μmol/L, time course): more sustained stimulation
- production of the murine IL-8 homolog KC in ECs (mouse aortic ECs [2]; 1 μmol/L, time course): stimulates the production
- EC50 (mouse aortic ECs [2]; read-out: EC50 to stimulate IL-6 production in ECs, ECs from C57BL/6 mice, 24 h): 140 nM
- cyclic AMP in ECs (mouse aortic ECs [4]; agonist alone): rapid increase in cyclic AMP
- IL-6 mRNA in ECs (mouse aortic ECs [5]; 1 μmol/L, time course): transient increase

SMILES: Nc1nc2c(cnn2CCc2ccc(S(=O)(=O)F)cc2)c2nc(-c3ccco3)nn12 [FSPTP]
- effect on NECA-induced increase in cyclic AMP (mouse aortic ECs [4]; 1 μmol/L ATL-692, 100 nmol/L FSPTP): not affected

SMILES: CCCCCCOC(=O)[C@]1(O)C[C@@H]2O[C@@]1(C)n1c3ccccc3c3c4c(c5c6ccccc6n2c5c31)C(=O)NC4 [KT5720]
- inhibition of IL-6 mRNA induction by NECA (mouse aortic ECs [5]; ECs, inhibitor at 1 μmol/L): significantly inhibited

SMILES: CNC(=O)[C@H]1O[C@@H](n2cnc3c(NCc4cccc(I)c4)nc(Cl)nc32)[C@H](O)[C@@H]1O [Cl-IB-MECA]
- effect on IL-6 production in ECs (ELISA) (mouse aortic ECs [2]): without effect
